Measured values: ChEMBL document CHEMBL1806383, “Optimisation of pharmacokinetic properties to afford an orally bioavailable and selective V1A receptor antagonist” (Bioorg Med Chem Lett, 2011)

What was measured:
[1] = Apparent permeability of the compound from apical to basolateral side of human Caco2 cells; type: ADME, cell-based; details: Caco-2
[2] = Oral bioavailability in Sprague-Dawley rat at 10 mg/kg; type: ADME, organism-based; details: in vivo
How it was run: (§1)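 Male Sprague–Dawley rat, oral 10 mg/kg in 0.5% (w/v) gelatin in 5% (w/v) mannitol.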

Rattus norvegicus [3] = test: Volume of distribution at steady state in Sprague-Dawley rat at 10 mg/kg, po; type: ADME, organism-based; design: dose 10 mg/kg, route oral; details: in vivo; how it was run: as §1
[4] = Oral bioavailability in Sprague-Dawley rat at 5 mg/kg; type: ADME, organism-based; details: in vivo
How it was run: (§2)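 Male Sprague–Dawley rat, oral 5 mg/kg in 0.5% (w/v) gelatin in 5% (w/v) mannitol.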

Rattus norvegicus [5] = test: Volume of distribution at steady state in Sprague-Dawley rat at 5 mg/kg, po; type: ADME, organism-based; design: dose 5 mg/kg, route oral; details: in vivo; how it was run: as §2
[6] = Volume of distribution at steady state in Sprague-Dawley rat at 1 mg/kg, iv and 5 mg/kg, po; type: ADME, organism-based; details: in vivo, read-out: Vdss
How it was run: (§3)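 Male Sprague–Dawley rats; iv 1 mg/kg in 30% DMA in saline and po 5 mg/kg in 0.5% (w/v) gelatin in 5% (w/v) mannitol.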

[7] = Cmax in Sprague-Dawley rat at 1 mg/kg, iv and 5 mg/kg, po; type: ADME, organism-based; details: in vivo; how it was run: as §3
[8] = Tmax in Sprague-Dawley rat at 1 mg/kg, iv and 5 mg/kg, po; type: ADME, organism-based; details: in vivo; how it was run: as §3
[9] = Volume of distribution at steady state in cynomolgus monkey at 1 mg/kg, iv and 3 mg/kg, po; type: ADME, organism-based, Macaca fascicularis; details: in vivo, read-out: Vdss
How it was run: (§4)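 Cynomolgus monkey; iv 1 mg/kg in 30% DMA in saline and po 3 mg/kg in 0.5% (w/v) gelatin in 5% (w/v) mannitol.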

[10] = Cmax in cynomolgus monkey at 1 mg/kg, iv and 3 mg/kg, po; type: ADME, organism-based, Macaca fascicularis; details: in vivo; how it was run: as §4
[11] = Tmax in cynomolgus monkey at 1 mg/kg, iv and 3 mg/kg, po; type: ADME, organism-based, Macaca fascicularis; details: in vivo; how it was run: as §4
[12] = Oral bioavailability in cynomolgus monkey at 3 mg/kg; type: ADME, organism-based, Macaca fascicularis; details: in vivo; how it was run: as §4

SMILES | Papp A→B [1] [×10⁻⁶ cm/s] | other results
O=C(Cc1ccc(Cl)cc1)N[C@H](Cc1ccc(Cl)cc1)C(=O)N[C@H]1C[C@H]2CC[C@@H](C1)N2 | < 10 | 
O=C(Cc1ccc(Cl)cc1)N[C@H](Cc1ccc(Cl)cc1)C(=O)NC1CCCNCC1 (some centres not stated) | < 10 | 
O=C(Cc1ccc(Cl)cc1)N[C@H](Cc1ccc(Cl)cc1)C(=O)NC1CCNCC1 | < 10 | 
CN1CCC(NC(=O)[C@@H](Cc2ccc(Cl)cc2)NC(=O)Cc2ccc(Cl)cc2)CC1 | < 10 | 
CN1CCN(CCCNC(=O)[C@@H](Cc2ccc(Cl)cc2)NC(=O)Cc2ccc(Cl)cc2)CC1 | < 10 | 
CN(C)CCCNC(=O)[C@@H](Cc1ccc(Cl)cc1)NC(=O)Cc1ccc(Cl)cc1 | < 10 | 
CN(C)CCCNC(=O)[C@@H](Cc1ccc(Cl)cc1)NC(=O)C1(c2ccc(Cl)cc2)CC1 | < 10 | 
CCCNC(=O)[C@@H](Cc1ccc(Cl)cc1)NC(=O)Cc1ccc(Cl)cc1 | < 10 | 
O=C(Cc1ccc(Cl)cc1)N[C@H](Cc1ccc(Cl)cc1)C(=O)NCCCO |  | bioavailability [2]: 43%; Vdss (Rattus norvegicus [3]): 2 L/kg
CN(C)[C@H]1CC[C@H](NC(=O)[C@@H](Cc2ccc(Cl)cc2)NC(=O)Cc2ccc(Cl)cc2)CC1 | < 10 | 
CN(C)[C@H]1CC[C@H](NC(=O)[C@@H](Cc2ccc(Cl)cc2)NC(=O)C2(c3ccc(Cl)cc3)CC2)CC1 | < 10 | bioavailability [4]: 17%; Vdss (Rattus norvegicus [5]): 9 L/kg
COc1ccc(C[C@@H](NC(=O)C2(c3ccc(Cl)cc3)CC2)C(=O)N[C@H]2CC[C@H](N(C)C)CC2)cc1 | < 10 | 
CN(C)[C@H]1CC[C@H](NC(=O)[C@@H](Cc2ccc(F)cc2)NC(=O)C2(c3ccc(Cl)cc3)CC2)CC1 | < 10 | 
CN(C)[C@H]1CC[C@H](NC(=O)[C@@H](Cc2ccc(Cl)cc2)NC(=O)C2(c3ccc(Cl)cc3)CCC2)CC1 | < 10 | 
CN(C)[C@H]1CC[C@H](NC(=O)[C@@H](Cc2ccc(Cl)cc2)NC(=O)C2(c3ccc(F)cc3)CCCC2)CC1 | < 10 | 
CN(C)[C@H]1CC[C@H](NC(=O)[C@@H](Cc2ccc(Cl)cc2)NC(=O)C2(c3ccc(F)cc3)CC2)CC1 | < 10 | bioavailability [4]: 30%; Vd [6]: 11.8 L/kg; Cmax [7]: 35 ng/mL; Tmax [8]: 5.8 h; Vd [9]: 6.4 L/kg; Cmax [10]: 41 ng/mL; Tmax [11]: 2.7 h; bioavailability [12]: 20%
CN(C)[C@H]1CC[C@H](NC(=O)[C@@H](Cc2ccc(Cl)cc2)NC(=O)Cc2ccc(F)cc2)CC1 | < 10 | 
O=C(Cc1ccc(Cl)cc1)N[C@H](Cc1ccc(Cl)cc1)C(=O)N[C@H]1CC[C@@H](O)CC1 | < 10 | 
CC(CCO)NC(=O)[C@@H](Cc1ccc(Cl)cc1)NC(=O)Cc1ccc(Cl)cc1 (stereo in doubt; 17c) | < 10 | 
O=C(Cc1ccc(Cl)cc1)N[C@H](Cc1ccc(Cl)cc1)C(=O)NC1CCCC(O)C1 (stereo in doubt; 17e) | < 10 | 
O=C(Cc1ccc(Cl)cc1)N[C@H](Cc1ccc(Cl)cc1)C(=O)NC1CCCCC1O (stereo in doubt; 17h) | > 20 | 
